VIM-2 inhibitor: inhibitors of Pseudomonas aeruginosa VIM-2 metallo-beta-lactamase | purified VIM-2, nitrocefin hydrolysis, epi-absorbance fluorescence | inhibition, % at 5.6 µM | hit rate 0.89% among 290,000;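 active = inhibition above the mean of all tested compounds plus 3 SD, cutoff set per screening run, cut at about 7.5% in these data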;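 also: red hydrolysis product quenches plate fluorescence so inhibitors raise well fluorescence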
Calb FLC: affects C. albicans growth with fluconazole; hit rate 0.57% among 300,000; C. albicans CaCi-2 + fluconazole, Alamar Blue growth, 48 h; growth inhibition, % (test concentration not listed); AID 1979;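 active = growth inhibition above about 58% in most replicates, limit read from the data, passing the limit was not always enough; inconclusive = exactly half the replicates above a set limit; inactive = most replicates below a set limit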;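 also: all wells also contain fluconazole at 8 µg/ml as a sub-toxic cotreatment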
PHOSPHO1 block: inhibitors of human PHOSPHO1 phosphatase. recombinant PHOSPHO1, absorbance phosphatase assay. inhibition, % at 13.3 µM. hit rate 1.1% among 290,000. AID 1565; in the data active = inhibition above about 60%
Target sequence (Q8TCT1 whole entry, looked up): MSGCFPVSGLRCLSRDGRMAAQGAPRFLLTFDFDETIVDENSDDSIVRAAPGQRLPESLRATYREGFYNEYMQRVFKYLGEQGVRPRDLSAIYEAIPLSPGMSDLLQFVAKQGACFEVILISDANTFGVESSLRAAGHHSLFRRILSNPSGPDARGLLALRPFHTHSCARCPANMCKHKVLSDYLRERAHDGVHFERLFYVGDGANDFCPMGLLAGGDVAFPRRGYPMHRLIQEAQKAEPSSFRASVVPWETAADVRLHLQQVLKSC
ARFGAP1 inh: rat ARFGAP1 inhibition | Arfgap1-stimulated ARF1 GTP hydrolysis, GDP FP detection | Q62848 | inhibition, % at 16.5 µM | hit rate 0.26% among 360,000;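 active = inhibition above a per-plate limit, mean inhibition of low control wells plus 3 SD, cut at about 25% in these data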
Target sequence (Q62848 1-136 limits assumed): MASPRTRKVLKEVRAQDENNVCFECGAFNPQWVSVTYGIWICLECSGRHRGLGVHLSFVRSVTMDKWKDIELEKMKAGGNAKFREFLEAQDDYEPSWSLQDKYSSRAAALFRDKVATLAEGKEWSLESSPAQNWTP
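Material: rat Arfgap1 GAP domain (His6, aa 1-136), purified enzyme. Also added: human ARF1(Δ1-17)-GTP substrate. Compound dosing: 16.5 µM single point, 1.26% DMSO. Timing: enzyme reaction 120 min at 25 °C after 20 min preincubation. Signal: GDP detection by fluorescence polarization. Read-out basis: percent inhibition of GAP-stimulated GDP formation, scaled between DMSO and no-Arfgap1 medians.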
ASAP1 inh: blocks human ASAP1-stimulated Arf1 GTP hydrolysis. GDP FP detection. inhibition, % at 16.5 µM. hit rate 0.19% among 360,000. AID 624377; in the data active = inhibition above about 25%
IMP-1 inhibitor: inhibitors of Pseudomonas aeruginosa IMP-1 metallo-beta-lactamase; purified IMP-1, nitrocefin hydrolysis, epi-absorbance fluorescence; inhibition, % at 5.6 µM; hit rate 0.45% among 290,000;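 active = inhibition above the mean plus 3 SD of all compounds in the same screening run, cut at about 4.5% in these data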
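system = purified recombinant IMP-1 beta-lactamase | amount = 0.2 nM IMP-1, as dispensed | medium = HEPES buffer pH 7.1 with ZnSO4 and Brij 35 | times = 25 °C, 15 min preincubation, 25 min reaction | detection = plate fluorescence quenching by hydrolysis product, ex 480/em 530 nm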
A number is an active result; . = inactive; ? = inconclusive; / = no result shown. This is a sample that favours compounds with a hit; in the whole collection about 2.6% have one here.

SMILES | VIM-2 inhibitor | Calb FLC | PHOSPHO1 block | ARFGAP1 inh | ASAP1 inh | IMP-1 inhibitor
O=C1C=C(N2CCCCC2)c2ccccc2C1=O | / | . | / | . | . | /
CCSc1nc(N)c(C#N)c(-c2ccco2)c1C#N | . | . | . | . | . | 4.5
O=C(O)c1cccnc1SC1CC(=O)N(c2ccccc2)C1=O (stereo unspecified) | . | . | . | . | . | 5.2
O=C1CC(O)C(Cc2ccccc2)N1 (stereo unspecified) | / | / | / | . | . | /
CNC(=O)COC(=O)CCC(=O)c1cccs1 | . | . | . | . | . | .
CC(C)CNC(=S)NNC(=O)CC(C)O (stereo unspecified) | . | . | 61 | . | . | .
C=C1Cn2c(nnc2-c2ccc(Cl)cc2)S1 | . | . | 70 | . | . | .
COc1cc(N=c2ssnc2Cl)c(OC)cc1Cl | . | . | 91 | . | . | .
O=C(NCC(=O)N(Cc1ccccc1)C(C(=O)NC1CCCC1)c1cccnc1)c1ccco1 (stereo unspecified) | . | . | 199 | . | . | .
Cc1cn([C@H]2C[C@H](O)[C@@H](/C=C/C(=O)NCCC(C)C)O2)c(=O)[nH]c1=O | / | / | / | . | . | /
C[C@]12Cc3ccccc3C1CC1=N[C@@H](c3ccccn3)O[C@@]13C[C@@H]2C(=O)N3C1CCN(Cc2ccccc2)CC1 (stereo partly specified) | / | / | / | . | . | /
COc1ccc(NC(=O)c2ccc([N+](=O)[O-])o2)cc1 | . | 103 | / | . | . | .
O=C(NC(=S)Nc1nc(-c2ccc([N+](=O)[O-])cc2)cs1)c1ccco1 | . | . | . | . | . | 62
Cc1ccc2c(C)cc(=S)[nH]c2c1 | . | . | . | . | . | .
c1ccc(C[C@H]2CN=C(Nc3ccccc3)N2CC2CCC2)cc1 | / | / | / | . | . | /
Cc1ccc(C=Nc2cccnc2N)cc1 | . | . | . | / | / | 4.8
COc1cccc(-c2nc(=S)c3c(o2)CCCC3)c1 | . | . | 61.0 | . | . | .
O=C(COc1ccc(F)cc1)Nc1nc(-c2ccccn2)cs1 | / | 90 | / | . | . | /
COc1ccc(S(=O)(=O)Nc2cc(Sc3ncn[nH]3)c(O)c3ccccc23)cc1 | . | / | 98 | . | . | .
C=CCCC1CN(CC=C)S(=O)(=O)c2c(F)cccc2O1 (stereo unspecified) | / | / | / | . | . | /
Cn1c2ccc(F)cc2c2nnc(SCCN3CCCCC3)nc21 | 12 | . | . | . | . | .
COc1ccc(OCC(=O)Nc2ccc3c(c2)CCC3)cc1 | / | / | / | . | . | /
COC(=O)C1=C(C)N(Cc2ccccc2C(F)(F)F)C(=NCc2ccc(OC)cc2)NC1c1cccc(F)c1 (stereo unspecified) | / | / | / | . | . | /
COc1ccc(/C=N/n2c(=S)n(C)c3ccccc32)cc1OC | . | . | 73.3 | . | . | .
Cc1ccc(OCCn2ccnc2)c([N+](=O)[O-])c1 | . | . | . | . | . | .
SMILES | VIM-2 inhibitor | Calb FLC | PHOSPHO1 block | ARFGAP1 inh | ASAP1 inh | IMP-1 inhibitor
CCCCNC(=O)c1ccc2nc(CC)c(N(C)Cc3cccs3)n2c1 | / | / | / | . | . | /
CCCCCCCCN1C(=O)[C@@H](CC(=O)NCCc2ccccc2OC)C[C@@]2(C(=O)OC)C1=C[C@H](C1CCCC1)O[C@@H]2C | / | / | / | . | . | /
CCCCC1CC2=C(C(=O)OC(C)(C)O2)C(c2ccc(Cl)cc2)O1 (stereo unspecified) | / | / | / | . | . | /
CSC1=N/C(=C\c2ccc(C)o2)C(=O)S1 | . | . | 92 | . | . | .
CCC(c1nnc(SCC(=O)Nc2ccc(C(C)=O)cc2)n1C1CCCCC1)N(C)C (stereo unspecified) | 12 | . | . | . | . | .
CCc1ccc(/C=C2\SC(=S)N(CCCC(=O)N3CCN(C)CC3)C2=O)cc1 | / | / | / | . | . | /
CCOc1ccc(NC(=O)C2CCCCN2S(=O)(=O)c2ccccc2)cc1 (stereo unspecified) | . | . | 89 | . | . | .
CNC(=O)c1cc(OCC(F)(F)F)ccc1OCC(F)(F)F | . | . | 61 | . | . | .
CN1CCN(C(=O)CCN2C(=O)/C(=C/c3cccc(Br)c3)SC2=S)CC1 | . | . | . | . | . | 5.5
S=C(NCCN1CCOCC1)NC1CCCC1 | . | 51 | . | . | . | .
N#C/C(=C\c1ccc(OCc2ccc(Br)cc2)cc1)C(=O)Nc1cccc(C(=O)O)c1 | . | . | . | . | . | 6.3
CC1Cc2ccccc2N1C(=O)CSc1nnnn1C(C)C (stereo unspecified) | . | . | 62 | . | . | .
CN(CCc1ccccn1)C(=O)[C@@H](Cc1ccccc1)NC(=O)[C@H]1O[C@@H](n2ccc(=O)[nH]c2=O)[C@H](O)[C@@H]1O | / | / | / | . | . | /
Cc1ccc(NC(=S)N2CCN(CCN3C(=O)c4cccc5cccc(c45)C3=O)CC2)cc1 | 8.1 | . | . | . | . | .
CCOc1cc(/C=C2\C(=N)N3N=C(CC)SC3=NC2=O)ccc1OCCOc1ccc(NC(C)=O)cc1 | . | . | . | . | . | .
Cc1ccccc1-n1nc2c(c1NC(=O)c1c(-c3ccccc3Cl)noc1C)CSC2 | . | / | . | . | . | 44
COc1ccc(-c2csc3nc(-c4cccnc4)nc(Cl)c23)cc1OC | 12 | . | . | . | . | .
Cn1cc([C@]2(O)C(=O)Nc3c(F)cccc32)c2ccccc21 | / | / | / | . | . | /
c1ccc(-c2ccccc2OCCCN2CCCC2)cc1 | . | . | . | . | . | .
C[C@H](CO)N1C[C@H](C)[C@@H](CN(C)C(=O)Cc2ccccc2)OCc2cn(nn2)CCCC1=O | / | / | / | . | . | /
CCN1CCN(c2nc3ccccc3n3cnnc23)CC1 | . | . | . | . | . | .
O=S(=O)(c1ccc(-c2ccon2)s1)N1CCN(c2ccccn2)CC1 | . | . | . | . | . | 79
CCCC1=NN2C(=N)/C(=C\c3ccc(SCc4ccco4)o3)C(=O)N=C2S1 | . | ? | 89 | / | / | .
C#CCN(CC(=O)OCC)S(=O)(=O)CCNC1CC1 | / | / | / | . | . | /
COc1ccc(C(C)(O)c2nc(-c3ccc4ccccc4c3)cs2)cc1 (stereo unspecified) | / | / | / | . | . | /
SMILES | VIM-2 inhibitor | Calb FLC | PHOSPHO1 block | ARFGAP1 inh | ASAP1 inh | IMP-1 inhibitor
COc1ccc(NC(=O)NNC(=O)c2ccc(-c3ccccc3)cc2)c(OC)c1 | . | . | . | . | . | .
Nn1c(Cc2cccc3ccccc23)nnc1SCC(=O)NC1CCS(=O)(=O)C1 (stereo unspecified) | . | . | 90.3 | . | . | .
CC1(C)Cc2c(c(N3CCOCC3)nc3sc4c(NN)ncnc4c23)CS1 | . | . | . | . | . | 12
CC(C)C[C@H]1COc2cc(NCCCN3CCOCC3)ccc2S(=O)(=O)N1 | / | / | / | . | . | /
Cc1c(C#N)c2ccccc2n1CC(=O)NCCc1c[nH]c2ccccc12 | . | . | . | . | . | .
CN(C)S(=O)(=O)c1cccc(NC(=S)N/N=C/c2cc(Br)ccc2O)c1 | . | 81 | . | . | . | .
C/C(=N\NC(=O)CCC(=O)Nc1ccc(C)c(C)c1)C1CC1 | . | 123 | . | . | . | .

Screening data: PubChem BioAssay, several laboratories
